From PubChem
KCNQ1 block: human KCNQ1 channel inhibition; B-score at 10 µM; CHO-K1 KCNQ1, FluxOR thallium flux fluorescence; hits give high values; AID 2642; actives 1.3% (n = 310,000); P51787;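 active means compounds whose thallium flux B-score, printed positive for inhibition, exceeds three library SD while starting fluorescence stays within three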;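 further: channel opened by potassium depolarization with thallium stimulus after 20 min compound exposure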
Target sequence (P51787 whole entry, looked up): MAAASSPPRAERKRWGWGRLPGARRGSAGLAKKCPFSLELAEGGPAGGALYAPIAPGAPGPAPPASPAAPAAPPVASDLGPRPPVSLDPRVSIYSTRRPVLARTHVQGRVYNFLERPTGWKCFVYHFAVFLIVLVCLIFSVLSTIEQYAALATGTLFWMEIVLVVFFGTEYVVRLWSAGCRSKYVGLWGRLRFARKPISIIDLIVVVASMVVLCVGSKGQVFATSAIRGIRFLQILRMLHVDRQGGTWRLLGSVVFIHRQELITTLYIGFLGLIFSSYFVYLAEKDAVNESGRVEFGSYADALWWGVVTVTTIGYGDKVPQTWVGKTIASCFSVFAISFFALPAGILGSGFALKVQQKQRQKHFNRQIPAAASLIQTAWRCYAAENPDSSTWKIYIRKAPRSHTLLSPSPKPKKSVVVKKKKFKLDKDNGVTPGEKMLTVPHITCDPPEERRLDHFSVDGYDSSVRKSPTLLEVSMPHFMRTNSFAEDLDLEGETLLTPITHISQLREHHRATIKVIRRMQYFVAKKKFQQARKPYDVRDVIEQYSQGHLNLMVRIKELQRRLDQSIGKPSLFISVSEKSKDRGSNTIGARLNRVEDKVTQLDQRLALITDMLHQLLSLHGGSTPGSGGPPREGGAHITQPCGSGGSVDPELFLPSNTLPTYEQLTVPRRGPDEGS
Kir21 block: Kir2.1 (mouse) channel inhibition; actives 0.85% (n = 310,000); AID 1672; P35561; HEK293-Kir2.1, FluxOR thallium flux fluorescence; hits give low values; B-score at 10 µM;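 active means fluorescence ratio B-score at or below minus 3 SD of library scores, with starting-brightness B-score within 2 SD, cut at about -4.2 in these data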;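 further: channel flux triggered by added potassium and thallium sulfate stimulus; B-score of peak minus minimum fluorescence over baseline after thallium stimulus; more negative B-score means stronger Kir2.1 block with less thallium influx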
KCNK3 block: human KCNK3 channel inhibition, primary screen | O14649 | CHO-KCNK3 thallium flux, FluxOR fluorescence; hits give low values | B-score at 10 µM | actives 0.84% (n = 340,000) | AID 602410;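 active means B-score under library mean minus 4 SD, starting fluorescence ratio at most library mean plus 5 SD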;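 further: more negative B-score means stronger inhibition of thallium flux through KCNK3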
KCNK9 inh: blocks the human KCNK9 two-pore domain potassium channel; HEK293 KCNK9, FluxOR thallium flux fluorescence; hits give low values; B-score at 10 µM; actives 1.2% (n = 310,000);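 active means ratio B-score over 3 SD below the library mean, with starting fluorescence within 5 SD of its mean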;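 further: negative B-score means less thallium flux so channel inhibition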
KCNQ1 pot: potentiates or activates the human KCNQ1 potassium channel; CHO-K1 KCNQ1, thallium flux FluxOR fluorescence; hits give high values; P51787; B-score at 10 µM; actives 0.35% (n = 310,000);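 active means fluorescence ratio B-score, a plate-corrected score, at least three library SD, with initial intensity B-score within 5 SD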
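System: CHO-K1 cells stably expressing KCNQ1 / Medium: assay buffer for compound exposure, DMSO matched across wells / Reagent: thallium- and potassium-containing depolarizing buffer / Compound: one concentration, matched DMSO / Incubation: 20 min compound pretreatment at room temperature / Measured by: kinetic FluxOR fluorescence, 10 s baseline plus 110 s post-stimulus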
hERG protect: compounds protecting human hERG from proarrhythmic drug block; CHO-hERG, FluxOR thallium flux, dofetilide IC70 present; actives 0.51% (n = 310,000); activation (rescue from dofetilide block), less the hit threshold, % at 10 µM; Q12809;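 active means activation above the mean of controls blocked by dofetilide plus 5 SD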;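 further: thallium influx through hERG after potassium depolarization seen as dye fluorescence rise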
KCNK9 inh conf: human KCNK9 inhibitor confirmation. actives 43% (n = 4,900). shares compounds with KCNK9 inh. inhibition, % at 10 µM. HEK293 KCNK9 cells, FluxOR thallium flux fluorescence. AID 492992;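 active means thallium signal inhibited by more than 5 SD of the compound-free buffer control wells, on both duplicate plates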
Kir21 sel: tests whether KCNK9 modulators also affect mouse Kir2.1; shares compounds with KCNK9 inh; Kir2.1 cells, FluxOR thallium flux fluorescence; inhibition, % at 10 µM; actives 4% (n = 4,900); AID 492993;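 active means thallium signal drop more than 5 SD beyond the mean of the no-compound control wells, seen in both duplicate plates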;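 further: signal is fluorescence rise after thallium addition divided by baseline fluorescence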
KCNK9 uninduced: second counter-screen for KCNK9 modulators: effect in non-induced cells; shares compounds with KCNK9 inh; non-induced KCNK9-HEK293, FluxOR thallium flux; inhibition, % at 10 µM; actives 40% (n = 4,900); AID 492997;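 active means thallium signal drop beyond 5 SD of the untreated control mean, on both duplicate plates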
Each line names hits and unclear results; the compound was inactive in the other large screens (follow-up assays come after a bar, where shown). Only some compounds are listed: those with a hit (about 3.7% of all), similar ones and a draw of the others.

COc1cccc(/C=N/NC(=O)c2csc(-n3nc(C)cc3C(F)(F)F)n2)c1	KCNK9 inh -15 | KCNK9 inh conf inactive | Kir21 sel inactive | KCNK9 uninduced inactive
O=S(=O)(Nc1ccc2c(c1)OCO2)c1cccc(Br)c1	none (no result: KCNQ1 block, Kir21 block, KCNK9 inh, KCNQ1 pot, hERG protect)
Cc1ccc(/C=C2\SC(=S)N(C(Cc3ccccc3)C(=O)O)C2=O)cc1 (stereo not drawn)	none | KCNK9 inh conf inactive | Kir21 sel inactive | KCNK9 uninduced inactive
O=C(OCC(=O)N(CCc1ccccc1)Cc1ccccc1)c1cccc(O)c1	none
Cc1ccc(NC(=O)C(Nc2cccc(C)c2)c2ccccc2)cc1 (stereo not drawn)	none | KCNK9 inh conf 33.0% | Kir21 sel inactive | KCNK9 uninduced 32.5%
C[n+]1cccc(/C=N/Nc2nc(Cl)c(C#N)c(Cl)c2Cl)c1	none | KCNK9 inh conf inactive | Kir21 sel inactive | KCNK9 uninduced inactive
CC(C)c1ccc(S(=O)(=O)N2CCN(C(=O)CN3C(=O)c4ccccc4C3=O)CC2)cc1	none (no result: KCNQ1 block, Kir21 block, KCNK9 inh, KCNQ1 pot, hERG protect)
COCC1CCN(C(=O)c2oc3c(F)cccc3c2C)C1 (stereo not drawn)	none
O=C(CCCN1C(=O)/C(=C\c2ccccc2)SC1=S)N1CCOCC1	none (no result: KCNQ1 block, Kir21 block, KCNK9 inh, KCNQ1 pot, hERG protect)
OCC1(Cc2ccccc2C(F)(F)F)CCN(Cc2ccc3c(c2)CCO3)CC1	none | KCNK9 inh conf inactive | Kir21 sel inactive | KCNK9 uninduced inactive
O=C(N/C(=C\c1ccccc1)C(=O)N1CCOCC1)c1ccccc1Br	none
Cc1ccc(Cl)cc1N1CCN(Cc2cc3c(cc2O)CCC3)CC1	none | KCNK9 inh conf inactive | Kir21 sel inactive | KCNK9 uninduced inactive
CN(c1ccc(C(=O)NCc2ccc3c(c2)OCO3)cc1)S(=O)(=O)c1ccccc1	none
CN(C)S(=O)(=O)c1ccc(N2CCCC2)c(C(=O)NCC2CCCO2)c1 (stereo not drawn)	none
COc1ccc(C(=O)CSc2ccc(-c3ccccc3)nn2)cc1	none | KCNK9 inh conf inactive | Kir21 sel inactive | KCNK9 uninduced inactive
CCCN1C(=O)c2ccccc2NC1c1ccc(Cl)c(Cl)c1 (stereo not drawn)	none
CCCCC(=O)Oc1ccccc1C1SCc2cc(C)c(C)cc2CS1	none
COc1ccc(N2CCN(C3CCCCC3NS(=O)(=O)c3ccc(Cl)cc3)CC2)cc1 (stereo not drawn)	none | KCNK9 inh conf inactive | Kir21 sel inactive | KCNK9 uninduced inactive
Cc1ccc2nc(NCCO)nc(-c3ccccc3)c2c1	none
c1ccc(-c2ccccc2OCCCN2CCCCCC2)cc1	none
COc1ccc2cc(C(=O)C3CCCN(C(=O)/C=C/c4ccccn4)C3)ccc2c1 (stereo not drawn)	none | KCNK9 inh conf inactive | Kir21 sel inactive | KCNK9 uninduced inactive
CCOC(=O)c1c(S(=O)(=O)N2CCCCC2C)c(C)n(C)c1C (stereo not drawn)	none
CC(C(=O)NCC1CCCCC1)N1CCN(S(=O)(=O)c2cccs2)CC1 (stereo not drawn)	none (no result: KCNQ1 block, Kir21 block, KCNK9 inh, KCNQ1 pot, hERG protect)
Clc1cccc(OCCN2CCN(CCOc3cccc(Cl)c3)CC2)c1	none | KCNK9 inh conf inactive | Kir21 sel inactive | KCNK9 uninduced inactive
O=C(Cn1cc2c(n1)CCCC2)Nc1cc(-c2cccc(Cl)c2)no1	KCNK9 inh -15 | KCNK9 inh conf 60% | Kir21 sel inactive | KCNK9 uninduced inactive
COCCCn1c(SCC(=O)Nc2ccc(NC(C)=O)cc2)nc2sc3c(c2c1=O)CCC3	none
Cc1ccc(C#N)c(SCc2cccc(Br)c2)n1	KCNK9 inh -12 | KCNK9 inh conf 42% | Kir21 sel inactive | KCNK9 uninduced 48%
CCOC(=O)c1c(-c2cccs2)csc1NC(=O)COC(=O)c1c(C)noc1C	KCNK3 block -8.9 | KCNK9 inh conf inactive | Kir21 sel inactive | KCNK9 uninduced inactive
Cc1cccc(C(=O)Nc2scc(-c3ccc(Br)cc3)c2C(=O)O)c1	none
COc1cccc(C(=O)/C=C/c2ccc(N3CCCCC3)c([N+](=O)[O-])c2)c1	KCNK9 inh -8.26 | KCNK9 inh conf 35.5% | Kir21 sel inactive | KCNK9 uninduced 35.0%
CC(C)(C)n1nnnc1C(c1cccnc1)N(Cc1ccccc1)Cc1ccco1 (stereo not drawn)	none
CN(c1ccc(C(=O)NCCSCc2ccccc2)cc1)S(=O)(=O)c1ccccc1	none | KCNK9 inh conf inactive | Kir21 sel inactive | KCNK9 uninduced inactive
Cc1ccc(C(=O)Nc2ccccc2C(=O)O)cc1S(=O)(=O)Nc1ccc(Br)cc1	KCNQ1 block 6 | KCNK9 inh conf inactive | Kir21 sel inactive | KCNK9 uninduced inactive
N/C(Cc1ccccc1)=N\OC(=O)c1cccc2ccccc12	KCNK9 inh -11 | KCNK9 inh conf inactive | Kir21 sel inactive | KCNK9 uninduced inactive
S=C1NC[C@H](c2ccccc2)N1CCCCC1CCCCC1	none
CCC1=NN2C(=N)/C(=C\c3cccn3-c3ccc(Cl)cc3)C(=O)N=C2S1	none | KCNK9 inh conf inactive | Kir21 sel inactive | KCNK9 uninduced inactive
O=C(NCc1ccccn1)c1ccc(OC2CCN(Cc3cccs3)CC2)cc1	none
COc1ccc(NC(=O)CCCOc2ccc(Cl)c(C)c2)cc1S(=O)(=O)N1CCOCC1	none (no result: KCNQ1 block, Kir21 block, KCNK9 inh, KCNQ1 pot, hERG protect)
O=C(NCC(c1ccco1)N1CCc2ccccc2C1)c1cccc(F)c1 (stereo not drawn)	none
O=C(CSCC(=O)N1CCN(c2ccccc2)CC1)Nc1nc(-c2ccc(Cl)s2)cs1	none
O=C(N/N=C\c1ccc(F)cc1)c1ccc(Cn2cc(Br)c([N+](=O)[O-])n2)o1	KCNK9 inh -12 | KCNK9 inh conf 50% | Kir21 sel inactive | KCNK9 uninduced inactive
O=C(CCCc1ccccc1)NCCCc1ccccc1	none | KCNK9 inh conf inactive | Kir21 sel inactive | KCNK9 uninduced inactive
O=C1c2cccc(OCc3ccc(F)cc3)c2CCN1Cc1ccccc1	KCNK9 inh -11 | KCNK9 inh conf 70% | Kir21 sel inactive | KCNK9 uninduced 48%
